Experimental findings from ChEMBL document CHEMBL2157878, “In vitro cellular uptake and dimerization of signal transducer and activator of transcription-3 (STAT3) identify the photosensitizing and imaging-potential of isomeric photosensitizers derived from chlorophyll-a and bacteriochlorophyll-a” (J Med Chem, 2011) are described below.

Data set [1] concerns Colon 26. The data set can be described thus: Photosensitizing activity in mouse Colon 26 assessed as cell viability at 0.0625 uM after 24 hrs followed by illumination with 665 nm laser light and 48 hrs incubation in dark by MTT assay in presence of serum. It is filed as functional, cell-based. The method, boiled down: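 Colon26 cells, 3×10³/well in RPMI/10% FCS, were incubated 24 h in the dark with photosensitizer at 0.3 μM or 0.0625 μM. Medium was replaced with drug-free complete medium before illumination at 0–4 J/cm², 3.2 mW/cm², at each compound's peak wavelength (660, 665 or 674 nm). After 48 h in the dark, MTT was added for the last 4 h and absorbance read at 570 nm. Four replicate wells per condition, three independent experiments.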

Data set [2] relates to Mus musculus. As to the kind of experiment: Drug uptake in BALB/c mouse xenografted with mouse Colon 26 cells at 1 umol/kg, iv after 24 hrs by fluorescence imaging. Type of data set: ADME, organism-based. The note with it: in vivo. Summed up: (§1)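 BALB/c mice (3/group) with Colon26 tumours (1×10⁶ cells s.c., right axilla, grown to 4–5 mm) were shaved and given 1.0 μmol/kg PS i.v. Whole-body fluorescence imaged under ketamine/xylazine at 24, 48 and 72 h: 540/40 nm illumination, long-pass emission filter, spectral unmixing of autofluorescence. Read-out is mean intensity of a 20 mm tumour ROI (AU), mean ± SD of 3 mice.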

Data set [3] relates to BCC1. As to the kind of experiment: Induction of apoptosis in human BCC1 cells assessed as survival after 24 hrs by trypan blue assay. It is filed as functional, cell-based. Summed up: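 BCC1 cells were loaded for 2 h in serum-free DMEM with 2-fold serial dilutions of photosensitizer. After washing, they were illuminated in serum-free medium at 37° with 665 nm dye-laser light for 9 min (3 J/cm²). Cells were then cultured 24 h in DMEM/10% FCS and trypsinized. Trypan blue-excluding cells were counted by hemocytometer and expressed relative to untreated controls.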

Data set [4] is described as follows: Drug uptake in human BCC1 cells assessed as deposition in mitochondria at 200 nM after 30 mins by HPPH fluorescence spectrophotometry. Type of data set: ADME. The settings on record: bcc1, 0.5 h, 0.2 µM. Summed up:
(§2)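 BCC1 cells in subconfluent culture, washed and incubated 30 min in serum-free DMEM with 200 nM PS. Washed free of PS and imaged at 640X under phase contrast and HPPH fluorescence (Ex 410/40, Em 675/750 nm). Cell PS also quantified by solubilising cells and reading fluorescence (Ex 415, Em 667 nm).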

The nature of data set [5]: Drug uptake in human BCC1 cells at 200 nM incubated for 30 mins measured after 4 to 24 hrs by fluorescent microscopy. Type of data set: ADME, cell-based. The settings on record: bcc1, 0.5 h, 0.2 µM.
Data set [6] relates to Colon 26. As to the kind of experiment: Drug uptake in mouse Colon 26 cells at 400 nM after 24 hrs by flow cytometry. The note with it: colon 26, 24 h, 0.4 µM. Type of data set: ADME, cell-based. The method, boiled down: (§3)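 Colon26 cells seeded at 0.33×10⁶ per well and grown overnight, then given 100–800 nM PS in triplicate at 37°C, with no-PS wells for autofluorescence. Harvested by trypsin, spun cold, and run on flow cytometry (Ex 633 nm, Em 730±45 nm, 10,000 events). Value is mean fluorescence of triplicates minus autofluorescence.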
A general note: In flow cytometry, cells or beads pass a laser one at a time.

Data set [7] can be described thus: Photostability of the compound in 17% bovine calf serum assessed as rate of photobleaching at 6.5 uM after 20 to 22 mins in presence of light (75 mW/cm'2). It is filed as ADME. The settings on record: cattle, read-out: Drug degradation. Summed up:
(§4)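 Equimolar (6.5 μM) photosensitizer solutions in 17% bovine calf serum were irradiated at 75 mW/cm². Absorption spectra were recorded at successive time points, and the normalized long-wavelength absorbance was plotted against time to follow photobleaching.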

Data set [8] can be described thus: Drug uptake in BALB/c mouse tumor xenografted with mouse Colon 26 cells at 1 umol/kg, iv after 24 hrs by fluorescence imaging. It is filed as ADME, organism-based, Neoplasm. The note with it: in vivo. The method, boiled down: as §1
For data set [9], the system named is BCC1 cells (Homo sapiens). As to the kind of experiment: Ratio of drug uptake in human BCC1 cells in serum free medium to drug uptake in human BCC1 cells in medium containing 10% fetal calf serum by fluorescent microscopy.
The nature of data set [10]: Photostability of the compound in 17% bovine calf serum assessed as decrease in rate of photobleaching at 6.5 uM after 40 mins in presence of light (75 mW/cm'2). It is filed as ADME. The settings on record: cattle. The method, boiled down:
as §4

A short description of data set [11]: Drug uptake in human BCC1 cells assessed as deposition in mitochondria at 200 nM after 30 mins by phase contrast microscopy. It is filed as ADME. The settings on record: bcc1, 0.5 h, 0.2 µM. Summed up: as §2
Data set [12] deals with MAP kinase p38 (Homo sapiens) (UniProt O15264+Q15759+Q16539+P53778). The data set can be described thus: Activation of p38 MAPK in human BCC1 cells assessed as dimerization of STAT3 after 9 mins by Western blotting in presence of 665 nm laser light. It is filed as cell-based. Summed up:
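Subconfluent BCC1 cells, 2 h in serum-free DMEM with 2-fold serially diluted PS, then 665 nm dye-laser light for 9 min at 37°C (3 J/cm²) in serum-free medium. Cells extracted immediately and lysed in RIPA. 20 μg protein run on 6–10% SDS gels and immunoblotted for STAT3, p38/P-p38 and EGFR with ECL detection. Crosslinking given as % monomeric STAT3 converted to dimer form I.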
In general terms: A western blot detects proteins with antibodies after separation by electrophoresis.

Data set [13] concerns Mus musculus. The data set can be described thus: Drug uptake in BALB/c mouse xenografted with mouse Colon 26 cells at 1 umol/kg, iv after 48 hrs by fluorescence imaging. The settings on record: in vivo. It is filed as ADME, organism-based. Summed up: as §1
Data set [14] deals with BCC1. As to the kind of experiment: Increase in STAT3 cross linking level in human BCC1 cells assessed as dimerization of STAT3 after 9 mins by Western blotting in presence of 665 nm light.
In data set [15] the test system is BCC1. The data set can be described thus: Reduction in EGFR levels in human BCC1 cells after 9 mins by Western blotting in presence of 665 nm laser light. Type of data set: functional, cell-based. The method, boiled down:
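BCC1 cells were incubated 2 h in serum-free DMEM with 2-fold serially diluted photosensitizer, washed, and illuminated with 665 nm light for 9 min (3 J/cm²). They were extracted immediately in RIPA buffer. Extracts (20 μg protein) were run on 6–10% SDS gels and immunoblotted for STAT3, EGFR, p38 and P-p38 with ECL detection. STAT3 crosslinking was scored as percent conversion of monomer into dimer form I.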

For data set [16], the system named is Colon 26. As to the kind of experiment: Drug uptake in mouse Colon 26 cells at 800 nM after 24 hrs by flow cytometry. The settings on record: colon 26, 24 h, 0.8 µM. Type of data set: ADME, cell-based. The method, boiled down:
as §3

The subject of data set [17] is Colon 26. The data set can be described thus: Antitumor activity against mouse Colon 26 cells xenografted in parenterally dosed BALB/c mouse assessed as tumor cure at 1 umol/kg after 24 hrs followed by illumination with 128 J/cm'2, 14 mW/cm'2 laser light measured after 60 days. Type of data set: functional. The method, boiled down:
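Subcutaneous Colon26 tumours in BALB/c mice (10/group), dosed at 4–5 mm diameter with 1 μmol/kg PS. At 24 h, unanaesthetised restrained mice received laser light to the tumour (665, 660 or 674 nm by compound; 128 J/cm², 14 mW/cm²). Tumours measured daily (V = L·W²/2). Cure means no palpable tumour by day 60–90. Euthanasia at 400 mm³.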

Data set [18] deals with Mus musculus. The data set can be described thus: Drug uptake in BALB/c mouse xenografted with mouse Colon 26 cells at 1 umol/kg, iv after 72 hrs by fluorescence imaging. It is filed as ADME, organism-based. The note with it: in vivo. The method, boiled down: as §1

Active and inactive are the calls of the source. The rule behind the calls is not given here.

Take `CCc1c(C)c2cc3nc(c4c5[nH]c(cc6nc(cc1[nH]2)C(C)=C6C(C)OCc1cccc(I)c1)c(C)c5C(=O)C4)[C@@H](CCC(=O)O)[C@@H]3C` (stereo partly drawn): the outcome in data set [1], in data set [12], in data set [14] and in data set [15] was Active. The Drug uptake entry was “Active” in data set [2]; “Active” in [4]; “Active” in data set [5]; “Active” in [6]; “Not Active” in data set [8]; “Active” in data set [11]. Moreover, the Drug uptake result in [13], in [16] and in data set [18] was “Active” each time. The Activity entry in [3] was “Dose-dependent effect”. In addition, the degraded at 6.5 µM in [7] was determined as 50%. The Ratio in data set [9] stood at 4. For the same compound, in [10], the Stability result is reported as “Stable”. The result in data set [17] was inactive.
